Measurements taken from ChEMBL document CHEMBL4627266, “Design and biological evaluation of a novel type of potential multi-targeting antimicrobial sulfanilamide hybrids in combination of pyrimidine and azoles” (Bioorg Med Chem Lett, 2020).
In brackets after ≈: the same amount, converted by molar mass. Activity calls are given as the source filed them. The rule behind the calls is not given here.

Each molecule was assayed on Enterococcus faecalis (assay: Antibacterial activity against Enterococcus faecalis by two fold serial microbroth dilution method).
Type: functional
In short: (§1)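 Two-fold serial dilution in microdilution plates (micro broth dilution) following CLSI. Panel includes clinical drug-resistant isolates and ATCC reference strains. Clinical drugs were run as positive controls.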
For `Nc1ccc(S(=O)(=O)Nc2nccc(-n3ccc4cc(Br)ccc43)n2)cc1`, the MIC was 4 µg/mL (≈ 9 µM). Molecule `CCn1cc(C(=O)O)c(=O)c2cc(F)c(N3CCNCC3)cc21` [NORFLOXACIN] has an MIC of 4 µg/mL (≈ 12.5 µM). Molecule `CC(C)c1nccn1-c1ccnc(NS(=O)(=O)c2ccc(N)cc2)n1` has an MIC of 128 µg/mL (≈ 357 µM).

These molecules were tested on Enterococcus faecalis (assay: Antibacterial activity against Enterococcus faecalis measured after 16 passages by microbroth dilution method).
Type: functional, organism-based
`CCn1cc(C(=O)O)c(=O)c2cc(F)c(N3CCNCC3)cc21` [NORFLOXACIN] was tested, and the Activity was “inactive”.

The molecules below were run on Candida tropicalis (assay: Antifungal activity against Candida tropicalis by two fold serial microbroth dilution method).
Type: functional
In short: (§2)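 Antifungal MIC by two-fold serial dilution following CLSI, with a clinical drug as positive control. Panel includes clinical drug-resistant fungal isolates.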
Molecule `Nc1ccc(S(=O)(=O)Nc2nccc(-n3ccc4cc(Br)ccc43)n2)cc1` has an MIC of 2 to 8 µg/mL (≈ 4.5 to 18 µM).

Each molecule was assayed on Staphylococcus aureus (assay: Antibacterial activity against Staphylococcus aureus ATCC 25923 by two fold serial microbroth dilution method).
Type: functional
In short: as §1
`Nc1ccc(S(=O)(=O)Nc2nccc(-n3ccc4cc(Br)ccc43)n2)cc1` gave an MIC of 2 µg/mL (≈ 4.5 µM). `CCn1cc(C(=O)O)c(=O)c2cc(F)c(N3CCNCC3)cc21` [NORFLOXACIN] gave an MIC of 1 µg/mL (≈ 3.13 µM). `CC(C)c1nccn1-c1ccnc(NS(=O)(=O)c2ccc(N)cc2)n1` showed an MIC of 256 µg/mL (≈ 714 µM).

What follows are molecules tested on Candida albicans (assay: Antifungal activity against Candida albicans by two fold serial microbroth dilution method).
Type: functional
In short: as §2
In the case of `Nc1ccc(S(=O)(=O)Nc2nccc(-n3ccc4cc(Br)ccc43)n2)cc1`, the MIC is reported as 2 to 8 µg/mL (≈ 4.5 to 18 µM).

What follows are molecules tested on Pseudomonas aeruginosa (assay: Antibacterial activity against Pseudomonas aeruginosa by two fold serial microbroth dilution method).
Type: functional
In short: as §1
`Nc1ccc(S(=O)(=O)Nc2nccc(-n3ccc4cc(Br)ccc43)n2)cc1` was tested, and the MIC was 4 µg/mL (≈ 9 µM). `CCn1cc(C(=O)O)c(=O)c2cc(F)c(N3CCNCC3)cc21` [NORFLOXACIN] showed an MIC of 2 µg/mL (≈ 6.26 µM). With `CC(C)c1nccn1-c1ccnc(NS(=O)(=O)c2ccc(N)cc2)n1` the MIC was 128 µg/mL (≈ 357 µM).

The molecules below were run on Klebsiella pneumoniae (assay: Antibacterial activity against Klebsiella pneumoniae by two fold serial microbroth dilution method).
Type: functional
In short: as §1
`Nc1ccc(S(=O)(=O)Nc2nccc(-n3ccc4cc(Br)ccc43)n2)cc1` gave an MIC of 32 µg/mL (≈ 72 µM). Molecule `CCn1cc(C(=O)O)c(=O)c2cc(F)c(N3CCNCC3)cc21` [NORFLOXACIN] has an MIC of 4 µg/mL (≈ 12.5 µM). For `CC(C)c1nccn1-c1ccnc(NS(=O)(=O)c2ccc(N)cc2)n1`, the MIC was 256 µg/mL (≈ 714 µM).

What follows are molecules tested on Escherichia coli (assay: Antibacterial activity against Escherichia coli by two fold serial microbroth dilution method).
Type: functional
In short: as §1
`Nc1ccc(S(=O)(=O)Nc2nccc(-n3ccc4cc(Br)ccc43)n2)cc1` showed an MIC of 4 µg/mL (≈ 9 µM). `CCn1cc(C(=O)O)c(=O)c2cc(F)c(N3CCNCC3)cc21` [NORFLOXACIN] was tested, and the MIC was 16 µg/mL (≈ 50.1 µM). `CC(C)c1nccn1-c1ccnc(NS(=O)(=O)c2ccc(N)cc2)n1` was tested, and the MIC was 64 µg/mL (≈ 179 µM).

What follows are molecules tested on Staphylococcus aureus (assay: Antibacterial activity against Staphylococcus aureus by two fold serial microbroth dilution method).
Type: functional
In short: as §1
`Nc1ccc(S(=O)(=O)Nc2nccc(-n3ccc4cc(Br)ccc43)n2)cc1` showed an MIC of 64 µg/mL (≈ 144 µM). In the case of `CCn1cc(C(=O)O)c(=O)c2cc(F)c(N3CCNCC3)cc21` [NORFLOXACIN], the MIC is reported as 0.5 µg/mL (≈ 1.57 µM). `CC(C)c1nccn1-c1ccnc(NS(=O)(=O)c2ccc(N)cc2)n1` was tested, and the MIC was 256 µg/mL (≈ 714 µM).

Each molecule was assayed on Escherichia coli (assay: Antibacterial activity against Escherichia coli ATCC 25922 by two fold serial microbroth dilution method).
Type: functional
In short: as §1
In the case of `Nc1ccc(S(=O)(=O)Nc2nccc(-n3ccc4cc(Br)ccc43)n2)cc1`, the MIC is reported as 2 µg/mL (≈ 4.5 µM). `CCn1cc(C(=O)O)c(=O)c2cc(F)c(N3CCNCC3)cc21` [NORFLOXACIN] showed an MIC of 8 µg/mL (≈ 25.1 µM). `CC(C)c1nccn1-c1ccnc(NS(=O)(=O)c2ccc(N)cc2)n1` showed an MIC of 128 µg/mL (≈ 357 µM).

These molecules were tested on Staphylococcus aureus (assay: Antibacterial activity against methicillin-resistant Staphylococcus aureus by two fold serial microbroth dilution method).
Type: functional
In short: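 Two-fold serial microbroth dilution in microdilution plates, run per CLSI, with clinical antibacterial drugs as positive controls. The MRSA strain was a drug-resistant clinical isolate from infected patients. MIC (μg/mL) was read as the lowest concentration giving complete inhibition of visible bacterial growth.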
`Nc1ccc(S(=O)(=O)Nc2nccc(-n3ccc4cc(Br)ccc43)n2)cc1` showed an MIC of 4 µg/mL (≈ 9 µM). `CCn1cc(C(=O)O)c(=O)c2cc(F)c(N3CCNCC3)cc21` [NORFLOXACIN] was tested, and the MIC was 8 µg/mL (≈ 25.1 µM). `CC(C)c1nccn1-c1ccnc(NS(=O)(=O)c2ccc(N)cc2)n1` was tested, and the MIC was 32 µg/mL (≈ 89.3 µM).

Each molecule was assayed on Aspergillus fumigatus (assay: Antifungal activity against Aspergillus fumigatus by two fold serial microbroth dilution method).
Type: functional
In short: as §2
`Nc1ccc(S(=O)(=O)Nc2nccc(-n3ccc4cc(Br)ccc43)n2)cc1` was tested, and the MIC was 2 to 8 µg/mL (≈ 4.5 to 18 µM).

What follows are molecules tested on Pseudomonas aeruginosa (assay: Antibacterial activity against Pseudomonas aeruginosa ATCC 27853 by two fold serial microbroth dilution method).
Type: functional
In short: as §1
Molecule `Nc1ccc(S(=O)(=O)Nc2nccc(-n3ccc4cc(Br)ccc43)n2)cc1` has an MIC of 4 µg/mL (≈ 9 µM). `CCn1cc(C(=O)O)c(=O)c2cc(F)c(N3CCNCC3)cc21` [NORFLOXACIN] showed an MIC of 0.5 µg/mL (≈ 1.57 µM). In the case of `CC(C)c1nccn1-c1ccnc(NS(=O)(=O)c2ccc(N)cc2)n1`, the MIC is reported as 32 µg/mL (≈ 89.3 µM).

Each molecule was assayed on Staphylococcus aureus (assay: Antibacterial activity against Staphylococcus aureus ATCC 29213 by two fold serial microbroth dilution method).
Type: functional
In short: as §1
Molecule `Nc1ccc(S(=O)(=O)Nc2nccc(-n3ccc4cc(Br)ccc43)n2)cc1` has an MIC of 16 µg/mL (≈ 36 µM). In the case of `CCn1cc(C(=O)O)c(=O)c2cc(F)c(N3CCNCC3)cc21` [NORFLOXACIN], the MIC is reported as 2 µg/mL (≈ 6.26 µM). `CC(C)c1nccn1-c1ccnc(NS(=O)(=O)c2ccc(N)cc2)n1` was tested, and the MIC was 32 µg/mL (≈ 89.3 µM).

These molecules were tested on Acinetobacter baumannii (assay: Antibacterial activity against Acinetobacter baumannii by two fold serial microbroth dilution method).
Type: functional
In short: as §1
Work on `Nc1ccc(S(=O)(=O)Nc2nccc(-n3ccc4cc(Br)ccc43)n2)cc1` yielded an MIC of 128 µg/mL (≈ 288 µM). `CCn1cc(C(=O)O)c(=O)c2cc(F)c(N3CCNCC3)cc21` [NORFLOXACIN] showed an MIC of 8 µg/mL (≈ 25.1 µM). In the case of `CC(C)c1nccn1-c1ccnc(NS(=O)(=O)c2ccc(N)cc2)n1`, the MIC is reported as 64 µg/mL (≈ 179 µM).
